Screens from PubChem.
GALR2 blocker: antagonists of human galanin receptor 2 (GALR2); inhibition, % at 4 µM; 0.39% of 140,000 active; O43603; GALR2-expressing cells, antagonist mode; AID 828; in the data active = inhibition above about 27%;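 note: cells stimulated with galanin 1-16 at roughly its EC80; 0% = agonist challenge control and 100% = basal control without agonist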
Target sequence (O43603 whole entry, looked up): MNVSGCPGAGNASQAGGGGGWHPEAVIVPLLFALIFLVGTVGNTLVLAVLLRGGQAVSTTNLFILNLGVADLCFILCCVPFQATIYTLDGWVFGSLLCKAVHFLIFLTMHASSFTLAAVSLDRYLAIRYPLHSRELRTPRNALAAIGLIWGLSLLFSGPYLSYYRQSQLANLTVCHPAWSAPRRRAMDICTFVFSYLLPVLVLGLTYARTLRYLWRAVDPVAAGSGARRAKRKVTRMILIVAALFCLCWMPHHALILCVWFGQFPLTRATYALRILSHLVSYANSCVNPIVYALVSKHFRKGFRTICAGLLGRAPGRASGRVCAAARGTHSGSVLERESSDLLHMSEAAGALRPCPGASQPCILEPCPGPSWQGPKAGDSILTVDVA
S1P2 agonist: agonists of human S1P2 receptor | activation, % at 4.5 µM | O95136 | S1P2-expressing cell line, agonist reporter read-out | 0.46% of 97,000 active; in the data active = activation above about 16%;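 note: 0% = vehicle low control and 100% = maximal reference agonist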
HIV Rev-RRE inh: HIV Rev-RRE protein-RNA interaction inhibition; Rev peptide-RRE RNA binding, FRET; inhibition, % at 8 µM; 0.79% of 97,000 active; AID 704;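 active = inhibition above the screen-wide mean plus 3 SD, cut at about 35% in these data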;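 note: 0% = median DMSO wells and 100% = median Neomycin B control wells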
Target sequence (P05866 whole entry, looked up): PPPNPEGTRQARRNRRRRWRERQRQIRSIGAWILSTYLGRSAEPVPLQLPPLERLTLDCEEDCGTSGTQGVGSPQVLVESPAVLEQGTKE
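Test system – labelled RRE RNA duplex and labelled Rev peptide · Signal – fluorescein-to-Cy5 FRET, 480 nm excitation · Evaluation – % inhibition of FRET ratio versus controls · Benchmarks – DMSO low control, neomycin B high control · Incubation – 5 min RNA-compound premix plus 15 min binding step, 25 °C · Medium – HEPES pH 7.5 salt buffer with EDTA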
S1P2 antag: antagonists of human S1P2 receptor | O95136 | inhibition, % at 5 µM | cell-based S1P2 antagonist assay, inhibition at 5 uM | 0.21% of 97,000 active | AID 736; in the data active = inhibition above about 45%;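 note: CRE beta-lactamase reporter cells expressing human S1P2 stimulated with S1P; 0% = agonist at EC80 alone and 100% = agonist plus reference antagonist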
GALR2 agonist: activates the human galanin receptor 2 | O43603 | GALR2-expressing cells, agonist activation read-out | activation, % (concentration not given with the values) | 0.48% of 140,000 active; in the data active = activation above about 5%, passing the limit was not always enough;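 note: 0% = vehicle buffer wells and 100% = reference agonist at full effect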
* marks the source's active call; other numbers are inactive results; nt = no result shown; [ ] = remark or other dose. The list is not random: actives were taken first. Their share in the collection is about 1.6%.

SMILES | GALR2 blocker | S1P2 agonist | HIV Rev-RRE inh | S1P2 antag | GALR2 agonist
O=C(O)c1ccc(NC(=S)Nc2ccccc2)cc1 | 3 | nt | nt | nt | -1
CCn1c(O)c(/C=N/N=C/c2ccccc2)c2ccc(C3=NNC(=O)CC3)cc21 | 4 | 0 | 57* | 12 | -1
O=C(C#Cc1cccc([N+](=O)[O-])c1)c1ccccc1 | 25 | -10 | 6 | 75* | -3
CSC(=NC#N)N1CCN(c2ccccc2)CC1 | -12 | -5 | 0 | 5 | 0
COc1cccc(-n2c(CN3CCN(c4ccccc4)CC3)nc3ccc([N+](=O)[O-])cc3c2=O)c1 | -4 | nt | nt | nt | 0
COCCCn1c(=N)c(C(=O)NC2CCCCC2)cc2c(=O)n3ccccc3nc21 | -26 | 32* | 5 | -56 | 16*
Cc1nn(-c2cccc(C(F)(F)F)c2)c(Cl)c1/C=N/n1cnnc1 | 3 | -6 | 36* | 4 | -2
Cc1cc(/C=C(\C#N)c2nc3ccccc3[nH]2)c(C)n1C | 12 | nt | nt | nt | 1
COc1cc(/C=N/NC(=O)CC23CC4CC(CC(C4)C2)C3)cc(Br)c1OCC(=O)N(C)C | -2 | nt | nt | nt | 1
Cc1cccc(-n2c(SCc3ccc(C#N)cc3)nnc2-c2c[nH]c3ccccc23)c1 | 1 | nt | nt | nt | 2
O=C(Nc1ccc2c(c1)OCCO2)C1CCN(C(=O)c2ccccc2)CC1 | 3 | 24* | 7 | 10 | -3
COc1ccccc1Oc1cc(-n2nc(C)cc2C)ncn1 | -5 | nt | nt | nt | -1
N#C/C(=C\c1ccc(N2CCOCC2)o1)c1ccccc1 | 27 | -18 | 78* | 30 | -4
C=CCn1c(N)c(C(=O)Nc2ccc(C)c(C)c2)c2nc3ccccc3nc21 | 5 | 9 | 3 | -35 | 1
COc1ccc(C2CC(c3ccccc3)=NN2c2ccc(N)cc2)cc1 (stereo unspecified) | 14 | nt | nt | nt | 0
COc1ccc(OC)c(N=c2oc3cc(O)ccc3cc2C(N)=O)c1 | -7 | 5 | 14 | -2 | 5.3*
CCOC(=O)C1=C(C)Nc2sc(C(=O)c3ccc(OC)cc3)c(N)c2C1c1ccc(C(=O)OC)cc1 (stereo unspecified) | -2 | nt | nt | nt | 5.6*
CCCn1c(C)cc(C(=O)COC(=O)c2cc(S(=O)(=O)NCC(C)C)c(Cl)cc2Cl)c1C | -11 | 29* | 4 | -6 | -1
Cc1cc(C)n2cc(CSc3nc4cc(Cl)ccc4o3)nc2n1 | -3 | 17* | 2 | -11 | -1
COC(=O)C1=C(C)Nc2sc(C(N)=O)c(N)c2C1c1ccncc1 (stereo unspecified) | -1 | nt | nt | nt | 0
CC(C)(C)NC(=O)C(c1c[nH]c2ccccc12)N(C(=O)Cn1nnc(-c2ccc(F)cc2)n1)c1cccc(O)c1 (stereo unspecified) | -8 | nt | nt | nt | 0
O=C(NC1CCCC1)C(c1ccsc1)N(CCc1ccccc1)C(=O)Cc1cccs1 (stereo unspecified) | 4 | nt | nt | nt | 6.0*
COCCNC(=O)c1c(N)n(CCC2=CCCCC2)c2nc3ccccc3nc12 | -14 | 26* | 56* | -51 | 19*
Cc1cc(NC(=O)c2ccccc2Cl)no1 | 13 | 0 | 6 | 15 | -1
CCc1cc2c(CN3CCN(C)CC3)cc(=O)oc2cc1O | 4 | 2 | 6 | 19 | 2
SMILES | GALR2 blocker | S1P2 agonist | HIV Rev-RRE inh | S1P2 antag | GALR2 agonist
COc1ccc(C2C=C(c3ccccc3)Nc3nc(NC(C)=O)nn32)cc1 (stereo unspecified) | 25 | -12 | 42* | 13 | -2
Cn1c2ccc(Cl)cc2c2nc3ccccc3nc21 | 1 | 24* | 7 | -53 | -1
CC(=O)c1cccc(NC(=O)COc2cc3oc(=O)c(CC(C)O)c(C)c3cc2Cl)c1 (stereo unspecified) | -8 | nt | nt | nt | 0
O=C1c2ccccc2-c2onc3ccc(NCc4ccco4)c1c23 | 18 | nt | nt | nt | -1
O=C(c1ccco1)[C@@H]1[C@@H]2C(=O)N(c3ccccc3)C(=O)[C@@H]2C2c3ccccc3C=CN21 (stereo partly specified) | -9 | -3 | 34 | 26 | -1
CCOC(=O)C(C)/C(C)=N/NC(N)=S (stereo unspecified) | 16 | nt | nt | nt | -1
C/C(=N/NC(=O)c1ccc(Br)o1)C(C)C | 6 | nt | nt | nt | -2
Cc1cccn2c(=O)c3cc(C(=O)NC4CCCC4)c(=N)n(C4CCCC4)c3nc12 | 0 | nt | nt | nt | 5.0*
CCOC(=O)CN1C=C(c2ccc3ccccc3n2)C(C[N+](=O)[O-])c2ccccc21 (stereo unspecified) | 5 | 0 | 94*[fluorescence artefact?] | -27 | 0
CCOC(=O)CC(=O)CSc1nc2ccc(C)cc2cc1C#N | -5 | -7 | 94*[fluorescence artefact?] | 12 | -1
CC1CCCCN1C(=O)Cn1nnc(-c2cccnc2)n1 (stereo unspecified) | 3 | -4 | 38* | -4 | -1
COc1ccc(-c2nnc3c4ccccc4c(C)nn23)cc1S(=O)(=O)N1CCN(CCO)CC1 | 4 | 17* | 5 | -36 | -1
CCOC(=O)CC(=O)CSc1nc(C)cc(C)c1C#N | 5 | -5 | 3 | -3 | 7.2*
CC(=O)c1c[nH]c2ccc(C)cc2c1=O | -5 | -2 | 14 | -7 | 0
c1csc(C(c2nnnn2C2CCCC2)N2CCCC3(CCCCC3)C2)c1 (stereo unspecified) | -4 | -4 | 15 | 2 | -3
CCOC(=O)CN1C(=O)S/C(=C/c2ccc(N3CCCCC3)o2)C1=O | 2 | -5 | 112*[fluorescence artefact?] | 16 | -3
CCOC(=O)c1cc(NC(=O)Nc2nccs2)c(C)nc1C | 7 | nt | nt | nt | -1
CCCN(CCC)C(=O)Cn1c(=O)n(CCCCCC(=O)Nc2ccccc2)c(=O)c2sccc21 | -1 | nt | nt | nt | -1
N#CCSc1nc2cc(C(=O)N3CCC(C(N)=O)CC3)ccc2c2nc3ccccc3n12 | -8 | 37* | 6 | -23 | 0
CC(=Nc1ccc(C)cc1)c1sc2ccccc2c1O | -1 | -14 | 44* | 24 | -3
Cc1ccc2nc(NNC(=O)c3ccc(S(=O)(=O)N4CCc5ccccc5C4)cc3)sc2c1 | -3 | nt | nt | nt | -3
O=C(Nc1ccccc1)c1ccccc1NC(=O)C1CCCCC1 | 2 | -7 | 8 | 2 | -3
CN1Cc2sc(N)c(C#N)c2CC1(C)C | 1 | -1 | 77* | -17 | 1
CC(C)(C)CC(C)(C)NC(=S)Nc1ccc2nc(-c3ccccn3)c(-c3ccccn3)nc2c1 | 2 | -9 | 76* | 27 | 0
O=C(c1ccco1)N1CCN(CC(O)COc2ccc3oc4ccccc4c3c2)CC1 (stereo unspecified) | -1 | -8 | 10 | 26 | 1
CCOc1cccc(C2C(C(=O)c3ccc(C)o3)=C(O)C(=O)N2c2nccs2)c1 (stereo unspecified) | 3 | -6 | 74* | 2 | 0
COCCn1c(-c2ccccc2Cl)nc2c(c(=O)c3ccccc3n2C)c1=O | 2 | nt | nt | nt | 0
O=C(NC1CCCC1)C(c1ccsc1)N(C(=O)Cc1cccs1)c1ccccc1 (stereo unspecified) | 17 | -1 | -1 | -24 | -3
Cn1nc(SCC(=O)O)sc1=S | -2 | -6 | 140*[fluorescence artefact?] | 7 | -2
COC(=O)COc1ccc2c(-c3ccc(OC)cc3)cc(=O)oc2c1 | 1 | -3 | 11 | -24 | -1
